The source made the active and inactive calls. The rule behind the calls is not given here.
Key:
HepG2 = assay: Antiproliferative activity against human HepG2 cells after 72 hrs by XTT assay; assay type: functional; settings: HepG2, 72 h
In short: (§1)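 Cells were grown as monolayers in DMEM with 10% FBS, penicillin, streptomycin and amphotericin at 37 °C and 5% CO2. Plating was 5×10³ cells/well, with treatment for 72 h in 10% FBS medium, a medium change, then another day. XTT (1 mg/mL) plus PMS in serum-free medium was added for 4 h at 37 °C and read at 492 nm. Growth was taken as % of control (mean of n = 3). GI50 was taken from the linear portion of the curve as the 50% absorbance reduction.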

A549 [1] = assay: Antiproliferative activity against human A549 cells after 72 hrs by XTT assay; assay type: functional; settings: A549, 72 h; in short: as §1
[2] = Antiproliferative activity against human HepG2(2.2.1) cells after 72 hrs by XTT assay; assay type: functional; settings: HepG2, 72 h; in short: as §1
[3] = Antiproliferative activity against human H1299 cells after 72 hrs by XTT assay; assay type: functional; settings: NCI-H1299, 72 h; in short: as §1
[4] = Antiproliferative activity against human Hep3B cells after 72 hrs by XTT assay; assay type: functional, Hep 3B2; in short: as §1
[5] = Cytotoxicity against human MRC5 cells after 72 hrs by XTT assay; assay type: cell-based; in short: as §1
A549 [6] = assay: Cell cycle arrest in human A549 cells assessed as accumulation at G2/M phase at 10.0 uM after 24 hrs by flow cytometry; assay type: functional
In short: (§2)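 A549 cells were exposed to DMSO or compound at 0.1, 1.0, 5.0 or 10.0 µM for 24 h. Cells were harvested, rinsed in PBS, fixed in 70% ethanol and stored at −20 °C. Staining used propidium iodide solution with 0.2 mg/mL RNase and 0.1% Triton X-100, at least 30 min at room temperature in the dark. Cell-cycle phases were read by flow cytometry.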

A549 [7] = assay: Cell cycle arrest in human A549 cells assessed as accumulation at subG1 phase at 1.0 uM after 24 hrs by flow cytometry; assay type: functional; in short: as §2
A549 [8] = assay: Cell cycle arrest in human A549 cells assessed as accumulation at subG1 phase at 5.0 uM after 24 hrs by flow cytometry; assay type: functional; in short: as §2
A549 [9] = assay: Cell cycle arrest in human A549 cells assessed as accumulation at S phase at 10.0 uM after 24 hrs by flow cytometry; assay type: functional; in short: as §2
A549 [10] = assay: Cell cycle arrest in human A549 cells assessed as accumulation at subG1 phase at 10.0 uM after 24 hrs by flow cytometry; assay type: functional; in short: as §2
A549 [11] = assay: Cell cycle arrest in human A549 cells assessed as accumulation at G1 phase at 10.0 uM after 24 hrs by flow cytometry; assay type: functional; in short: as §2
A549 [12] = assay: Cell cycle arrest in human A549 cells assessed as accumulation at G1 phase at 5.0 uM after 24 hrs by flow cytometry; assay type: functional; in short: as §2
A549 [13] = assay: Cell cycle arrest in human A549 cells assessed as accumulation at S phase at 1.0 uM after 24 hrs by flow cytometry; assay type: functional; in short: as §2
A549 [14] = assay: Cell cycle arrest in human A549 cells assessed as accumulation at G2/M phase at 1.0 uM after 24 hrs by flow cytometry; assay type: functional; in short: as §2
A549 [15] = assay: Cell cycle arrest in human A549 cells assessed as accumulation at S phase at 5.0 uM after 24 hrs by flow cytometry; assay type: functional; in short: as §2
A549 [16] = assay: Cell cycle arrest in human A549 cells assessed as accumulation at G1 phase at 1.0 uM after 24 hrs by flow cytometry; assay type: functional; in short: as §2
A549 [17] = assay: Cell cycle arrest in human A549 cells assessed as accumulation at G2/M phase at 5.0 uM after 24 hrs by flow cytometry; assay type: functional; in short: as §2
A549 [18] = assay: Cell cycle arrest in human A549 cells assessed as accumulation at G1 phase at 0.1 uM after 24 hrs by flow cytometry; assay type: functional; in short: as §2
A549 [19] = assay: Induction of apoptosis in human A549 cells assessed as shrinkage in microtubule network at 1.0 uM after 24 hrs by immunofluorescence; assay type: functional, cell-based
In short: (§3)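 A549 cells on cover glasses were treated for 24 h, then fixed in 4% paraformaldehyde for 1 h. Glycine-PBS wash, then permeabilization with 2% FBS and 0.4% Triton X-100 for 15 min. Cells were stained with anti-β-tubulin monoclonal (1:1000, 4 °C overnight), then FITC anti-mouse IgG (1:200, 1 h, room temperature). DAPI was added for nuclei, and imaging was by confocal laser scanning microscopy.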

A549 [20] = assay: Cell cycle arrest in human A549 cells assessed as accumulation at S phase at 0.1 uM after 24 hrs by flow cytometry; assay type: functional; in short: as §2
A549 [21] = assay: Induction of apoptosis in human A549 cells assessed as DNA fragmentation after 24 hrs by agarose gel electrophoresis; assay type: functional, cell-based
In short: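 A549 cells were treated at 1.0, 5.0 or 10.0 µM for 24 h and washed in PBS. Total genomic DNA was isolated with a kit and run on a 2.0% agarose gel in 1× TAE at 100 V.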

A549 [22] = assay: Induction of apoptosis in human A549 cells assessed as microtubule network damage at 10.0 uM after 24 hrs by immunofluorescence; assay type: functional, cell-based; in short: as §3
A549 [23] = assay: Cell cycle arrest in human A549 cells assessed as accumulation at G2/M phase at 0.1 uM after 24 hrs by flow cytometry; assay type: functional; in short: as §2
A549 [24] = assay: Cell cycle arrest in human A549 cells assessed as accumulation at subG1 phase at 0.1 uM after 24 hrs by flow cytometry; assay type: functional; in short: as §2
A549 [25] = assay: Induction of apoptosis in human A549 cells assessed as PARP cleavage after 24 hrs by Western blot; assay type: functional, cell-based
In short: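 Exponentially growing A549 cells were treated for 24 h, then lysed on ice for 30 min in Tris pH 7.5/NP-40 buffer with protease and phosphatase inhibitors. Protein was measured by Bradford, and 20 µg was resolved on 10% SDS–PAGE and transferred to PVDF. Blots were blocked in 5% milk, probed with anti-PARP (1:1000, 2 h) then HRP anti-rabbit (1:5000, 30 min), and reprobed for β-actin as a loading check.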

A549 [26] = assay: Induction of apoptosis in human A549 cells assessed as morphological changes after 24 hrs by fluorescence microscopy; assay type: functional, cell-based
In short: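 A549 cells were treated with DMSO or compound at 1, 5 or 10 µM for 24 h at 37 °C, then photographed under a microscope.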

A549 [27] = assay: Induction of apoptosis in human A549 cells assessed as apoptotic bodies after 24 hrs by fluorescence microscopy; assay type: functional, cell-based; in short: as §3

Row | Structure (SMILES) | GI50 (HepG2) [µM] | GI50 (A549 [1]) [µM] | GI50 [2] [µM] | GI50 [3] [µM] | GI50 [4] [µM] | GI50 at 72 h [5] [µM] | other results
1 | O=C1c2cc(OCCN3CCCCC3)ccc2-c2c(-c3ccc(OCCN4CCCCC4)cc3)nc3ccccc3c21 | 4.32 | 5.68 | 6.24 | 6.38 | 1.35 | 4.34 | 
2 | O=C1c2cc(O)ccc2-c2c(-c3ccc(O)cc3)nc3ccccc3c21 | 9.12 | > 10 | > 10 | > 10 | > 10 | > 10 | 
3 | O=C1c2cc(O)ccc2-c2c(-c3ccc(OCCN4CCCCC4)cc3)nc3ccccc3c21 | 4.3 | 5.06 | 6.4 | 6.55 | 5.4 | 3.1 | 
4 | O=C1c2cc(O)ccc2-c2c(-c3ccc(OCCN4CCCCC4)cc3)nc3ccc(F)cc3c21 | 4.78 | 6 | 6.03 | 5.32 | 6.61 | 5.91 | 
5 | CN(C)CCCOc1ccc(-c2nc3ccccc3c3c2-c2ccc(OCCCN(C)C)cc2C3=O)cc1 | 4.35 | 3.07 | 5.39 | 5.35 | 3.05 | 3.68 | 
6 | CN(C)CCCOc1ccc(-c2nc3ccc(F)cc3c3c2-c2ccc(OCCCN(C)C)cc2C3=O)cc1 | 0.61 | 3.67 | 0.59 | 0.72 | 0.67 | 1.86 | 
7 | O=C1c2cc(O)ccc2-c2c(-c3ccc(O)cc3)nc3ccc(F)cc3c21 | > 10 | > 10 | > 10 | 5.88 | 9.01 | > 10 | 
8 | O=C1c2cc(OCCN3CCCC3)ccc2-c2c(-c3ccc(OCCN4CCCC4)cc3)nc3ccc(OCCN4CCCC4)cc3c21 | 0.62 | 0.67 | 3.44 | 0.37 | 1.73 | 0.71 | 
9 | O=C1c2cc(OCCN3CCCC3)ccc2-c2c(-c3ccc(OCCN4CCCC4)cc3)nc3ccccc3c21 | 4.03 | 3.75 | 6.15 | 6.95 | 3.46 | 5.31 | 
10 | O=C1c2cc(OCCN3CCCC3)ccc2-c2c(-c3ccc(OCCN4CCCC4)cc3)nc3ccc(F)cc3c21 | 4.92 | 6.23 | 6.11 | 4.3 | 6.24 | 5.15 | 
11 | COc1ccc(-c2nc3ccc(OC)cc3c3c2-c2ccc(OC)cc2C3=O)cc1 | > 10 | > 10 | > 10 | 7.84 | 12.5 | 10.2 | Activity (A549 [6]): 8.4%; Activity (A549 [7]): 0.9%; Activity (A549 [8]): 1%; Activity (A549 [9]): 14.7%; Activity (A549 [10]): 1%; Activity (A549 [11]): 76.9%; Activity (A549 [12]): 77.9%; Activity (A549 [13]): 13.2%; Activity (A549 [14]): 8.6%; Activity (A549 [15]): 14.3%; Activity (A549 [16]): 78.2%; Activity (A549 [17]): 7.8%
12 | CN(C)CCCOc1ccc(-c2nc3ccc(OCCCN(C)C)cc3c3c2-c2ccc(OCCCN(C)C)cc2C3=O)cc1 | 0.6 | 0.68 | 4.25 | 5.18 | 4.44 | 6.2 | Activity (A549 [18]): 73.9%; Activity (A549 [7]): 2%; Activity (A549 [8]): 17.1%; Activity (A549 [19]): Active; Activity (A549 [20]): 16.3%; Activity (A549 [21]): Active; Activity (A549 [22]): Active; Activity (A549 [23]): 9.8%; Activity (A549 [24]): 1.5%; Activity (A549 [12]): 71.9%; Activity (A549 [13]): 13.6%; Activity (A549 [14]): 11%; Activity (A549 [15]): 12.3%; Activity (A549 [16]): 75%; Activity (A549 [25]): Dose-dependent effect; Activity (A549 [26]): Active; Activity (A549 [17]): 15.8%; Activity (A549 [27]): Active

From ChEMBL document CHEMBL1152640, “Synthesis and antiproliferative evaluation of 6-arylindeno[1,2-c]quinoline derivatives” (Bioorg Med Chem, 2009)
